# Measured values published in ChEMBL document CHEMBL2016516, “Design, synthesis and biological evaluation of novel chalcone derivatives as antitubulin agents” (Bioorg Med Chem, 2012).
# Key:
# A549 = assay: Antiproliferative activity against human A549 cells after 48 hrs by MTT assay; assay type: functional, cell-based; conditions: A549, 48 h
# How it was run: (§1)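 Cells grown to log phase in RPMI 1640 with 10% FBS, diluted to 2 × 10⁴ cells/mL and seeded, then incubated 24 h at 37 °C, 5% CO₂ before treatment. Samples at pre-set concentrations were added in six wells, with colchicine and CA-4 as references. After 48 h, MTT in PBS was added for 4 h, followed by extraction solution (10% SDS).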
# [1] = Inhibition of bovine tubulin polymerization after 20 mins by spectrophotometry; design: species or system Bos taurus
# How it was run: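 Tubulin was purified from bovine brain. Varying compound concentrations were preincubated with 10 µM tubulin in glutamate buffer at 30 °C, then cooled to 0 °C. GTP was added and the mixtures were moved to 0 °C cuvettes. They were then warmed to 30 °C in a recording spectrophotometer, with assembly followed turbidimetrically.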
# MCF7 [2] = assay: Antiproliferative activity against human MCF7 cells after 48 hrs by MTT assay; assay type: functional, cell-based; conditions: MCF7, 48 h; how it was run: as §1
# MCF7 [3] = assay: Cell cycle arrest in human MCF7 cells assessed as accumulation in G0/G1 phase at 5 ug/ml after 24 hrs by flow cytometry (reference value: 47.79%); assay type: functional
# MCF7 [4] = assay: Cell cycle arrest in human MCF7 cells assessed as accumulation in G2/M phase at 5 ug/ml after 24 hrs by flow cytometry (reference value: 12.99%); assay type: functional
# MCF7 [5] = assay: Cell cycle arrest in human MCF7 cells assessed as accumulation in S phase at 5 ug/ml after 24 hrs by flow cytometry (reference value: 8.06%); assay type: functional
IC50 (A549),IC50 [1],IC50 (MCF7 [2]),Compound,Activity (MCF7 [3]),Activity (MCF7 [4]),Activity (MCF7 [5])
6.85 µg/mL,6.41 µg/mL,0.55 µg/mL,Cc1ccc(C(=O)/C=C/c2cc(Br)ccc2Oc2c([N+](=O)[O-])cc(C(F)(F)F)cc2[N+](=O)[O-])cc1,,,
26.3 µg/mL,12.31 µg/mL,6.01 µg/mL,O=C(/C=C/c1cc(Br)ccc1Oc1c([N+](=O)[O-])cc(C(F)(F)F)cc1[N+](=O)[O-])c1ccc(F)cc1,,,
10.9 µg/mL,4.62 µg/mL,1.41 µg/mL,O=C(/C=C/c1cc(Cl)ccc1Oc1c([N+](=O)[O-])cc(C(F)(F)F)cc1[N+](=O)[O-])c1ccc(Br)cc1,,,
16.5 µg/mL,7.14 µg/mL,4.74 µg/mL,O=C(/C=C/c1cc(Br)ccc1Oc1c([N+](=O)[O-])cc(C(F)(F)F)cc1[N+](=O)[O-])c1ccc(Cl)cc1,,,
12.6 µg/mL,4.08 µg/mL,2.32 µg/mL,COc1ccc(C(=O)/C=C/c2cc(Br)ccc2Oc2c([N+](=O)[O-])cc(C(F)(F)F)cc2[N+](=O)[O-])cc1,,,
13.7 µg/mL,6.25 µg/mL,2.17 µg/mL,O=C(/C=C/c1cc(Br)ccc1Oc1c([N+](=O)[O-])cc(C(F)(F)F)cc1[N+](=O)[O-])c1ccc(Br)cc1,,,
23.8 µg/mL,11.66 µg/mL,5.17 µg/mL,O=C(/C=C/c1cc(Cl)ccc1Oc1c([N+](=O)[O-])cc(C(F)(F)F)cc1[N+](=O)[O-])c1ccc(F)cc1,,,
11.7 µg/mL,4.68 µg/mL,3.21 µg/mL,O=C(/C=C/c1cc(Cl)ccc1Oc1c([N+](=O)[O-])cc(C(F)(F)F)cc1[N+](=O)[O-])c1ccc(Cl)cc1,,,

# Further lines, the molecule ahead of its results:
Compound,IC50 (A549),IC50 [1],IC50 (MCF7 [2]),Activity (MCF7 [3]),Activity (MCF7 [4]),Activity (MCF7 [5])
O=C(/C=C/c1cc(Br)cc(Br)c1Oc1c([N+](=O)[O-])cc(C(F)(F)F)cc1[N+](=O)[O-])c1ccc(Cl)cc1,19.4 µg/mL,12.6 µg/mL,6.76 µg/mL,,,
COc1ccc(C(=O)/C=C/c2cc(Br)cc(Br)c2Oc2c([N+](=O)[O-])cc(C(F)(F)F)cc2[N+](=O)[O-])cc1,13.2 µg/mL,6.02 µg/mL,3.53 µg/mL,,,
COc1ccc(C(=O)/C=C/c2cc(Cl)ccc2Oc2c([N+](=O)[O-])cc(C(F)(F)F)cc2[N+](=O)[O-])cc1,11.5 µg/mL,4.83 µg/mL,1.83 µg/mL,,,
COc1cc2c(c(OC)c1OC)-c1ccc(OC)c(=O)cc1[C@@H](NC(C)=O)CC2 [COLCHICINE],0.74 µg/mL,1.7 µg/mL,0.51 µg/mL,1.96%,78.1%,1.34%
Cc1ccc(C(=O)/C=C/c2cc(Cl)ccc2Oc2c([N+](=O)[O-])cc(C(F)(F)F)cc2[N+](=O)[O-])cc1,0.95 µg/mL,1.42 µg/mL,0.03 µg/mL,2.36%,67.93%,1.55%
O=C(/C=C/c1cc(Cl)cc(Cl)c1Oc1c([N+](=O)[O-])cc(C(F)(F)F)cc1[N+](=O)[O-])c1ccc(F)cc1,29.3 µg/mL,9.62 µg/mL,5.02 µg/mL,,,
Cc1ccc(C(=O)/C=C/c2cc(Cl)cc(Cl)c2Oc2c([N+](=O)[O-])cc(C(F)(F)F)cc2[N+](=O)[O-])cc1,10 µg/mL,4.87 µg/mL,0.7 µg/mL,,,
COc1ccc(C(=O)/C=C/c2cc(Cl)cc(Cl)c2Oc2c([N+](=O)[O-])cc(C(F)(F)F)cc2[N+](=O)[O-])cc1,12.5 µg/mL,6.56 µg/mL,2.69 µg/mL,,,
O=C(/C=C/c1cc(Cl)cc(Cl)c1Oc1c([N+](=O)[O-])cc(C(F)(F)F)cc1[N+](=O)[O-])c1ccc(Br)cc1,14.5 µg/mL,9.46 µg/mL,2.6 µg/mL,,,
Cc1ccc(C(=O)/C=C/c2cc(Br)cc(Br)c2Oc2c([N+](=O)[O-])cc(C(F)(F)F)cc2[N+](=O)[O-])cc1,10.1 µg/mL,5.68 µg/mL,1.44 µg/mL,,,
COc1ccc(/C=C\c2cc(OC)c(OC)c(OC)c2)cc1O [COMBRETASTATIN A4],0.53 µg/mL,0.81 µg/mL,0.43 µg/mL,,,
O=C(/C=C/c1cc(Br)cc(Br)c1Oc1c([N+](=O)[O-])cc(C(F)(F)F)cc1[N+](=O)[O-])c1ccc(Br)cc1,16.8 µg/mL,10.01 µg/mL,2.87 µg/mL,,,
O=C(/C=C/c1cc(Cl)cc(Cl)c1Oc1c([N+](=O)[O-])cc(C(F)(F)F)cc1[N+](=O)[O-])c1ccc(Cl)cc1,17.2 µg/mL,6.34 µg/mL,4.54 µg/mL,,,
O=C(/C=C/c1cc(Br)cc(Br)c1Oc1c([N+](=O)[O-])cc(C(F)(F)F)cc1[N+](=O)[O-])c1ccc(F)cc1,120 µg/mL,15.31 µg/mL,8.06 µg/mL,,,
